Test results reported in ChEMBL document CHEMBL1149791, “Evaluation of myorelaxant activity of 7-substituted hexahydroquinoline derivatives in isolated rabbit gastric fundus” (2008).
The source made the active and inactive calls. No cut-off for these calls is given here.

Experiments:
Stomach [1] = assay: Reversal of inhibition of electrical field stimulation-induced neurogenic contractions in New Zealand white rabbit gastric fundus smooth muscle in presence of glibenclamide; assay type: functional, Oryctolagus cuniculus
Stomach [2] = assay: Myorelaxant activity against noradrenaline-induced contractions in New Zealand white rabbit gastric fundus smooth muscle in presence of glibenclamide; assay type: functional, tissue-based; conditions: Oryctolagus cuniculus
Stomach [3] = assay: Inhibition of electrical field stimulation-induced neurogenic contractions in New Zealand white rabbit gastric fundus smooth muscle; assay type: functional, Oryctolagus cuniculus
Stomach [4] = assay: Myorelaxant activity against noradrenaline-induced contractions in New Zealand white rabbit gastric fundus smooth muscle; assay type: functional, Oryctolagus cuniculus
Summary of the method: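 Longitudinal fundus strips (15-20 mm x 2 mm) were equilibrated 60 min at 1 g basal tension in Krebs-Henseleit solution, with the solution changed every 15 min. L-NAME 10^-4 M and indomethacin 10^-5 M were added 20 min before precontraction. Strips were precontracted with noradrenaline 10^-5 M. Compounds in DMSO were added cumulatively, each step after a plateau. pD2 and Em (at 3 x 10^-4 M) are mean ± S.E., n = 6.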

Stomach [5] = assay: Inhibition of neostigmine-induced neurogenic contractions in New Zealand white rabbit gastric fundus smooth muscle; assay type: functional, tissue-based; conditions: Oryctolagus cuniculus
Summary of the method: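 Longitudinal gastric fundus strips (about 15–20 mm × 2 mm) from New Zealand white rabbits (2.5–3 kg), taken after i.v. pentobarbital. Strips were held in Krebs–Henseleit organ baths at 1 g basal tension and equilibrated 60 min. Contractions were evoked by electrical field stimulation through platinum electrodes (1 ms pulses, 60 V, 8 Hz) with neostigmine 10^-6 M. Compounds were dissolved in DMSO.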

Structure (SMILES): CC(N/C(=N\C#N)Nc1ccncc1)C(C)(C)C (centres undefined) [PINACIDIL ANHYDROUS]
- inhibition (INH) (Stomach [1]): 32.18%
- Activity (Stomach [2]): Active
- pD2 (Stomach [3]): 7.49
- Emax (Stomach [3]; Oryctolagus cuniculus, Stomach): 76.3%
- pD2 (Stomach [4]): 5.03
- Emax (Stomach [4]; Oryctolagus cuniculus, Stomach): 71.2%

Structure (SMILES): CN1[C@@H]2CC[C@H]1CC(OC(=O)[C@H](CO)c1ccccc1)C2 (some centres undefined)
- Activity (Stomach [3]; Oryctolagus cuniculus): Active
- Activity (Stomach [5]): Active

Structure (SMILES): NC1=N[C@H](O)[C@H]2[C@H]3O[C@]4(O)O[C@@H]([C@@H](O)[C@@]2(N1)[C@@H]4O)[C@]3(O)CO
- Activity (Stomach [3]; Oryctolagus cuniculus): Active
